The source of these data is ChEMBL document CHEMBL1122387, “Synthesis and biological evaluation of sparsomycin analogues” (1983).

Structures are written as SMILES.

The nature of experiment [1]: Percent inhibition of [75Se]- selenomethionine incorporation in the protein synthesis assay in bone marrow cell lines at a concentration of 10 E-3. In kind it is functional, Mus musculus. A digest of the protocol: (§1)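 Protein synthesis in 6×10^5 cells per well (3×10^6 cells/mL), from CD-1 mouse femoral marrow or ip-passaged DBA/2 P388 cells. Medium is Spinner's (10% heat-inactivated FCS for P388). 0.2 μCi L-[75Se]selenomethionine is added with compound, 2 h at 37 °C, 5% CO2, rocked. Cells are harvested and gamma-counted. % inhibition versus control cpm (ethanol controls where used), six replicate wells; puromycin or sparsomycin serves as control.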

The nature of experiment [2]: Percent inhibition of [123I]UdR incorporation in the DNA synthesis assay in bone marrow cells at a concentration of 10 e-3 M. In kind it is functional. The conditions noted are these: Mus musculus, Bone element; in the assay text read “[125I]UdR” for “[123I]UdR”. A digest of the protocol: (§2)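 DNA synthesis over 2 h at 37 °C, 5% CO2, on a rocker. Wells hold 6×10^5 cells (3×10^6 cells/mL): femoral marrow from male CD-1 mice, or P388 ascites cells kept by ip passage in DBA/2 mice. Medium is αMEM. Label is 0.1 μCi 125IUdR in 2×10^-5 M FUdR. Cells are harvested and gamma-counted. % inhibition versus control cpm, six replicate wells; ara-C serves as control.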

Experiment [3] deals with P388. Put plainly: Percent inhibition of [123I]UdR incorporation in the DNA synthesis assay in P388 cell lines at a concentration of 10 E-3 M. The format is functional. The conditions noted are these: Mus musculus, in the assay text read “[125I]UdR” for “[123I]UdR”. Summed up: as §2
Experiment [4] relates to P815. Nature of the experiment: Percent inhibition of [75Se]- selenomethionine incorporation in the protein synthesis assay in P815 cell lines at a concentration of 10 E-3 M. The format is functional. The conditions noted are these: Mus musculus. Summed up: (§3)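 P815 mastocytoma cells are cultured in complete DMEM and plated at 6×10^5 cells per well in CDMEM. 0.2 μCi L-[75Se]selenomethionine is added with compound, 2 h at 37 °C, 5% CO2, on a rocker. Cells are harvested and gamma-counted. % inhibition is taken versus control cpm (ethanol controls where used), four replicate wells.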

Experiment [5] has as its system P388. Nature of the experiment: Percent inhibition of [75Se]- selenomethionine incorporation in the protein synthesis assay in P388 cell lines at a concentration of 10 E-3 M. The format is functional. As to conditions: Mus musculus. A digest of the protocol:
as §1

The next experiment relates to Osteoclast-like. Nature of the experiment: Percent inhibition of [75Se]- selenomethionine incorporation in the protein synthesis assay in bone marrow cell lines at a concentration of 10 E-4. The format is functional, Mus musculus. Summed up:
as §1

The subject of experiment [6] is P815. Put plainly: Percent inhibition of [75Se]- selenomethionine incorporation in the protein synthesis assay in P815 cell lines at a concentration of 10 E-4 M. The conditions noted are these: Mus musculus. In kind it is functional. Summed up: as §3
Experiment [7] deals with P388. Nature of the experiment: Percent inhibition of [75Se]- selenomethionine incorporation in the protein synthesis assay in P388 cell lines at a concentration of 10 E-4 M. In kind it is functional. As to conditions: Mus musculus. Summed up: as §1

The Inhibition is the change of the read-out against control, counted positive when it falls. A higher Inhibition goes with a strong effect. The inhibition is the relative decrease from the control value, in per cent. For `Cc1nc(O)nc(O)c1/C=C/C(=O)NC(CO)Cc1ccc(Br)cc1` (stereo unspecified), the Inhibition in experiment [1] was found to be 64%. Further, the inhibition at 1000 µM in experiment [2] is 15%; with P388 [3] it was 34%; in the experiment with P815 [4], 94%; with P388 [5], 44%.
On to `Cc1nc(O)nc(O)c1/C=C/C(=O)NCCC(=O)NCc1ccc(Br)cc1`, for which the Inhibition in experiment [1] turned out to be 29%. Further, the inhibition at 1000 µM in the experiment with P815 [4] came to 69%; in the experiment with P388 [5], 23%.
Take `COc1ccc(CNC(=O)CCNC(=O)/C=C/c2c(C)nc(O)nc2O)cc1`: the Inhibition in experiment [1] was found to be 11%. The inhibition at 1000 µM in the experiment on P815 [4] was 0%; in the experiment with P388 [5], 1%.
In the case of `Cc1nc(O)nc(O)c1/C=C/C(=O)NCCc1ccccc1`, the Inhibition in experiment [1] was 34%. For the same compound, the inhibition at 1000 µM in experiment [2] was 0%; with P388 [3], 9%; with P815 [4], 2%; in the experiment with P388 [5], 1%.
`COc1ccc(CC(CO)NC(=O)/C=C/c2c(C)nc(O)nc2O)cc1` (stereo unspecified) returned an Inhibition in the experiment on Osteoclast-like of 0%. The inhibition at 100 µM in the experiment on P815 [6] and with P388 [7] was 0% each time.
In the case of `COc1ccc(CCNC(=O)/C=C/c2c(C)nc(O)nc2O)cc1`, the Inhibition in experiment [1] was determined as 44%. Also, the inhibition at 1000 µM in experiment [2] came to 0%; in the experiment on P388 [3], 2%; in the experiment with P815 [4], 0%; with P388 [5], 0%.
In experiment [1], `Cc1ccc(CCNC(=O)/C=C/c2c(C)nc(O)nc2O)cc1` gave an Inhibition of 35%. Further, the inhibition at 1000 µM in experiment [2] amounted to 0%; in the experiment with P388 [3] it was 0%; in the experiment with P815 [4], 11%; in the experiment on P388 [5] it was 0%.
`Cc1ccc(CC(CO)NC(=O)/C=C/c2c(C)nc(O)nc2O)cc1` (stereo unspecified): in experiment [1], the Inhibition stood at 40%. For the same compound, the inhibition at 1000 µM in experiment [2] turned out to be 0%; with P388 [3], 0%; in the experiment with P815 [4] it was 65%; with P388 [5], 4%.
In turn, `COc1ccc(C[C@H](N)C(=O)N[C@H]2[C@@H](O)[C@H](n3cnc4c(N(C)C)ncnc43)O[C@@H]2CO)cc1` [PUROMYCIN] yielded an Inhibition in experiment [1] of 61%. The figures for the inhibition at 1000 µM in the experiment on P815 [4] and in the experiment on P388 [5] were 98% and 64%, respectively.
With `Nc1ccn([C@@H]2O[C@H](CO)[C@@H](O)[C@@H]2O)c(=O)n1` [CYTARABINE], the inhibition at 1000 µM (in experiment [2]; in the experiment with P388 [3]) was 99% each time.
As to `Cc1nc(O)nc(O)c1/C=C/C(=O)NCCc1ccc(Br)cc1`, the Inhibition in experiment [1] stood at 42%. For the same compound, the inhibition at 1000 µM in experiment [2] came out at 0%; with P388 [3] it was 17%; in the experiment with P815 [4], 89%; in the experiment on P388 [5], 27%.
Take `Cc1nc(O)nc(O)c1/C=C/C(=O)NC(CO)Cc1ccccc1` (stereo unspecified): in experiment [1], the Inhibition worked out at 34%. In addition, the inhibition at 1000 µM in experiment [2] is 0%; in the experiment with P388 [3], 5%; with P815 [4], 52%; in the experiment with P388 [5] it was 6%.
As to `CSC[S@@+]([O-])CC(CO)NC(=O)/C=C/c1c(C)[nH]c(=O)[nH]c1=O` (stereo partly specified) [SPARSOMYCIN], in experiment [1], the Inhibition is on record as 29%. Also, the inhibition at 1000 µM in the experiment on P388 [5] was found to be 48%.
